Reference: ChEMBL document CHEMBL1144412, “High affinity central benzodiazepine receptor ligands: synthesis and biological evaluation of a series of phenyltriazolobenzotriazindione derivatives” (J Med Chem, 2005)

Columns and labels:
[1] = molecular target: GABA-A receptor; anion channel; assay: Displacement of [3H]flumazenil from bovine benzodiazepine receptor GABA-A channel of brain membranes; parameters: species or system Bos taurus
[2] = molecular target: GABA A receptor alpha-5/beta-3/gamma-2 (Rattus norvegicus, UniProt P18508+P19969+P63079); assay: Displacement of [3H]flumazenil from rat GABA-A Gamma-aminobutyric acid A receptor alpha-5-beta-3-gamma-2 expressed in HEK293 cells; format: cell-based
Outline: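 HEK293 cells stably expressing each rat subtype, grown in DMEM/F-12 with 10% FBS at 37 °C, 5% CO2. Harvested cells were homogenized in 10 mM potassium phosphate pH 7.4 and spun at 48 000g for 30 min at 4 °C. Pellets were washed and resuspended with 100 mM KCl. Incubated with [3H]flumazenil 1-2 nM and compound 10-9-10-5 M for 1 h at 4 °C. […] Ki from three determinations.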

[3] = molecular target: GABA A receptor alpha-2/beta-2/gamma-2 (Rattus norvegicus, UniProt P18508+P23576+P63138); assay: Displacement of [3H]flumazenil from rat GABA-A Gamma-aminobutyric acid A receptor alpha-2-beta-2-gamma-2 expressed in HEK293 cells; format: cell-based
Outline: (§1)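 HEK293 cells stably expressing each rat subtype, grown in DMEM/F-12 with 10% FBS at 37 °C, 5% CO2. Harvested cells were homogenized in 10 mM potassium phosphate pH 7.4 and spun at 48 000g for 30 min at 4 °C. Pellets were washed and resuspended with 100 mM KCl. Ki from three determinations.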

[4] = molecular target: GABA-A receptor; alpha-1/beta-2/gamma-2 (Rattus norvegicus, UniProt P18508+P62813+P63138); assay: Displacement of [3H]flumazenil from rat GABA-A Gamma-aminobutyric acid A receptor alpha-1-beta-2-gamma-2 expressed in HEK293 cells; format: cell-based; outline: as §1
GABA-A receptor; alpha-1/beta-2/gamma-2, sequence (P18508 whole entry): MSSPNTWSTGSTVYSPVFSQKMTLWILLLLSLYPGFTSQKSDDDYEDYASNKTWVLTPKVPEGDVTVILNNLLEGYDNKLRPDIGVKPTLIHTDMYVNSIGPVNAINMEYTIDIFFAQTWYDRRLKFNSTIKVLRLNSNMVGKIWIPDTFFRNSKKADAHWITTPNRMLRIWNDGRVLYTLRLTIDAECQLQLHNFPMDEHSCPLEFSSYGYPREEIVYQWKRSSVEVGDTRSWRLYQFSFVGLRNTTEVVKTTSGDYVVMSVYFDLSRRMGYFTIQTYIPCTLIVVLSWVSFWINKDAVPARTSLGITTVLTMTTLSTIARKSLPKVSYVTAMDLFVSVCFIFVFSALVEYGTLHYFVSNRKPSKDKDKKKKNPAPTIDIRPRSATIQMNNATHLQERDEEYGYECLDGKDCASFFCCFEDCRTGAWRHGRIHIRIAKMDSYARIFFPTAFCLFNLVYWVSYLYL
GABA-A receptor; alpha-1/beta-2/gamma-2, sequence (P62813 whole entry): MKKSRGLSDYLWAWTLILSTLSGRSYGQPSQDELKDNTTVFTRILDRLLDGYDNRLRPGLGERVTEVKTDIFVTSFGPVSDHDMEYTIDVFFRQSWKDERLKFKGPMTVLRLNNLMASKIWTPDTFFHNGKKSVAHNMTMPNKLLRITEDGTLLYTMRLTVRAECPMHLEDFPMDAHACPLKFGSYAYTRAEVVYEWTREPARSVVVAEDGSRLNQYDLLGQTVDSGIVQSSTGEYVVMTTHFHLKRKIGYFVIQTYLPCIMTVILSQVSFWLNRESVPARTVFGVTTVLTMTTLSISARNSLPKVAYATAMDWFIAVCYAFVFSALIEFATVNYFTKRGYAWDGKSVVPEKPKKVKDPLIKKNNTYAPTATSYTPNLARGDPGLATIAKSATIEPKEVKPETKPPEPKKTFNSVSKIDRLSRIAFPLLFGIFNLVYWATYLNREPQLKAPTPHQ
GABA-A receptor; alpha-1/beta-2/gamma-2, sequence (P63138 whole entry): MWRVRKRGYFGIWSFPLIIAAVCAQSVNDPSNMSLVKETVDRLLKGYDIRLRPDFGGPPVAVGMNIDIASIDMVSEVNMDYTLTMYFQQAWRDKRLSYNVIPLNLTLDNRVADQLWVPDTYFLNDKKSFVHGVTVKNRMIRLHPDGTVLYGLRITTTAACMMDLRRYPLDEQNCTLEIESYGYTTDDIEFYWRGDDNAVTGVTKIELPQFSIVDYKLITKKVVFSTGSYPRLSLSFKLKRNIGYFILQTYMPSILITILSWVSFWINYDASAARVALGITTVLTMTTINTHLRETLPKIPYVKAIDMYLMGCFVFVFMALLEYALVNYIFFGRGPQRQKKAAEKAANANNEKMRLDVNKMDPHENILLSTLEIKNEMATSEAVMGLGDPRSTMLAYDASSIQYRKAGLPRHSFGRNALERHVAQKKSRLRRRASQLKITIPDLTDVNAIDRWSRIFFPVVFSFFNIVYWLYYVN

GABA A receptor alpha-2/beta-2/gamma-2, sequence (P18508 whole entry): as the sequence (P18508 whole entry) above
GABA A receptor alpha-2/beta-2/gamma-2, sequence (P23576 whole entry): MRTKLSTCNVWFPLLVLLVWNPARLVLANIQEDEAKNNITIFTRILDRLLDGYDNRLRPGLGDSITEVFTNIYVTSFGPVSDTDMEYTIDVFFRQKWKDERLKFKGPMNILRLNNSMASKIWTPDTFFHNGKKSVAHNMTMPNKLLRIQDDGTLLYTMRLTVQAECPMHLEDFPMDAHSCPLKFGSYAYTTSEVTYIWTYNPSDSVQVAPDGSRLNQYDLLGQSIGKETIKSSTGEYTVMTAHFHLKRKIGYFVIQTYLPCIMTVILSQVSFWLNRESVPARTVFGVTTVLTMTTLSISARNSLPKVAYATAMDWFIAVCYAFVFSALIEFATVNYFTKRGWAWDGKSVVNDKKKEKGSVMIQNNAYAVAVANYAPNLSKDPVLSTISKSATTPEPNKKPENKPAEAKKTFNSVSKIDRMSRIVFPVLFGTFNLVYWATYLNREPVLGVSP
GABA A receptor alpha-2/beta-2/gamma-2, sequence (P63138 whole entry): as the sequence (P63138 whole entry) above
GABA A receptor alpha-5/beta-3/gamma-2, sequence (P18508 whole entry): as the sequence (P18508 whole entry) above
GABA A receptor alpha-5/beta-3/gamma-2, sequence (P19969 whole entry): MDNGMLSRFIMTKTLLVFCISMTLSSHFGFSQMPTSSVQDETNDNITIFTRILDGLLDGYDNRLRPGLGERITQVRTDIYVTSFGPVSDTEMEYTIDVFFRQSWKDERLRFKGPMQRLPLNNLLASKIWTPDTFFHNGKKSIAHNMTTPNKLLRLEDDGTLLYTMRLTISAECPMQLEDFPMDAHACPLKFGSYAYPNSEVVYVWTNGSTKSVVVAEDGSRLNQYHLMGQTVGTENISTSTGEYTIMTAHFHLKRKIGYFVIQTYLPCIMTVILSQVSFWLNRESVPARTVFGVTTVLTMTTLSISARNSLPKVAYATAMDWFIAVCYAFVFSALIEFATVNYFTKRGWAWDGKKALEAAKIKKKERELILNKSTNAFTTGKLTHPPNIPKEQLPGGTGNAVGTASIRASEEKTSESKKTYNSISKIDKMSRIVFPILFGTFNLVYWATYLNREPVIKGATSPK
GABA A receptor alpha-5/beta-3/gamma-2, sequence (P63079 whole entry): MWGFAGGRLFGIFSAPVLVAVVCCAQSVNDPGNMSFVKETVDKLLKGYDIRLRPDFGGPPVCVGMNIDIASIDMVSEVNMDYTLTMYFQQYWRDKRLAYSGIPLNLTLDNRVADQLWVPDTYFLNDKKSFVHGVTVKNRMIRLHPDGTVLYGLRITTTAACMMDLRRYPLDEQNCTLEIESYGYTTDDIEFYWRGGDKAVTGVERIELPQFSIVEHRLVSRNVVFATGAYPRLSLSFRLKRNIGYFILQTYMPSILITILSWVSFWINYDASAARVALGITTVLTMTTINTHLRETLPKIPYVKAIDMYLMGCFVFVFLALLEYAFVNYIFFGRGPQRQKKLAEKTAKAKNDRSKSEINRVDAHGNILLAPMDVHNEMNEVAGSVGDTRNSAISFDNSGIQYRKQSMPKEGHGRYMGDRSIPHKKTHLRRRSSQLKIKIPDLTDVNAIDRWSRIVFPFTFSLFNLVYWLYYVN

Compound	Ki [1]	Ki [2]	Ki [3]	Ki [4]
O=c1[nH]c2ccccc2n2c(=O)c(-c3ccc(Cl)cc3)nn12	169 nM			
Cc1ccc(-c2nn3c(=O)[nH]c4ccc(Cl)cc4n3c2=O)cc1	185 nM			
O=c1[nH]c2ccccc2n2c(=O)c(-c3ccc(F)cc3)nn12	54 nM			
O=c1[nH]c2ccccc2n2c(=O)c(-c3ccccc3F)nn12	> 10000 nM			
O=c1[nH]c2ccc(Cl)cc2n2c(=O)c(-c3ccc(Cl)cc3)nn12	38 nM			
COc1ccc(-c2nn3c(=O)[nH]c4ccccc4n3c2=O)cc1	11 nM	17.2 nM	14.3 nM	3.76 nM
COc1ccc(-c2nn3c(=O)[nH]c4ccc(Cl)cc4n3c2=O)cc1	6 nM	7.57 nM	18 nM	1.82 nM
O=c1[nH]c2ccccc2n2c(=O)c(-c3ccc(Br)cc3)nn12	224 nM			
COc1ccc(-c2nn3c(=O)[nH]c4ccccc4n3c2=O)cc1OC	> 10000 nM			
Cc1ccc(-c2nn3c(=O)[nH]c4ccccc4n3c2=O)cc1	616 nM			
O=c1[nH]c2ccccc2n2c(=O)c(-c3ccccc3)nn12	22 nM	24.1 nM	27.6 nM	9.14 nM
O=c1[nH]c2ccc(Cl)cc2n2c(=O)c(-c3ccc(F)cc3)nn12	56 nM			
O=c1[nH]c2ccc(Cl)cc2n2c(=O)c(-c3ccccc3)nn12	2.8 nM	10.3 nM	13.9 nM	1.74 nM
O=C1CN=C(c2ccccc2Cl)c2cc([N+](=O)[O-])ccc2N1 [CLONAZEPAM]	0.85 nM			
